In paper PMC3535304 (Bioorganic & medicinal chemistry, 2012):
Entries after “also recorded” stand apart in the source; their conditions may differ. Read-outs that look alike come from different tables or passages of the source.

What was measured:
[1] = tested on: CEM cells; assay: Cell growth inhibition, parental line of drug resistant pair; format: cell-based; details: Homo sapiens, CCRF-CEM, read-out: IC50 (cell growth inhibition)
[2] = tested on: CEM^Vbl100 cells; assay: Cell growth inhibition, drug resistant cell line; format: cell-based; details: Homo sapiens, CEM/VBL100, read-out: IC50 (cell growth inhibition)
Method in brief: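 Growth inhibition was read by MTT after 72 h exposure to a range of test-compound concentrations at 37 °C in 5% CO₂. DMSO was ≤0.25% final.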

[3] = tested on: caspase-8; assay: Western blot analysis in HeLa cells; format: cell-based, human; details: 24 or 48 h
Method in brief: (§1)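 HeLa cells were exposed to test compound for 24 or 48 h, washed in cold PBS, and lysed on ice for 30 min. Cleared lysate (20 μg protein, BCA) was run on 7.5–15% SDS-PAGE and moved to PVDF. Primary antibodies (2 h, room temperature) were procaspase-2, cleaved caspase-8, cleaved caspase-3, PARP and cyclin B1, followed by peroxidase secondary and ECL. Membranes were reprobed for β-actin.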

[4] = tested on: mitochondrial polarization and ROS production; assay: Mitochondrial functions; format: cell-based; details: data not shown
[5] = tested on: caspase-3; assay: Western blot analysis in HeLa cells; format: cell-based, human; details: 24 and 48 h
Method in brief: as §1

[6] = tested on: HeLa cells; assay: Annexin-V/PI apoptosis assay; format: cell-based, human; details: 250 or 500 nM, 24 or 48 h
Method in brief: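 HeLa cells exposed to test compound for 24 or 48 h, then labelled with annexin-V-FITC (kit protocol) and propidium iodide together. Red (PI) and green (FITC) fluorescence read by flow cytometry. Maximum DMSO 0.25%. Mean ± SEM of three independent experiments.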

[7] = tested on: HT-29 cells; assay: In vitro antiproliferative assay; format: cell-based, human; details: 3d vs 2d, 3e vs 2e
[8] = tested on: caspase-2; assay: Western blot analysis in HeLa cells; format: cell-based, human; details: 24 or 48 h
Method in brief: as §1

[9] = tested on: caspase-9; assay: Western blot analysis in HeLa cells; format: cell-based, human; details: data not shown
[10] = tested on: HeLa cells; assay: Flow cytometric analysis of cell cycle distribution; format: cell-based, human; details: 24 h, range tested 31 to 500 nM
Method in brief: (§2)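 Exponentially growing cells (5 × 10⁵) were treated 24 h with test compound at 31–500 nM. They were then fixed in ice-cold 70% ethanol and treated with lysis buffer containing RNase A and 0.1% Triton X-100. DNA was stained with propidium iodide and content measured by flow cytometry, with cycle phases taken from DNA histograms. Mean ± SEM of three independent experiments.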

[11] = tested on: six human cancer cell lines (HeLa, A549, HL-60, Jurkat, MCF-7, HT-29); assay: Antiproliferative activity across the panel of six human cancer cell lines; format: cell-based; details: read-out: IC50 values against the six cell lines (range)
Method in brief: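 Jurkat and HL-60 cells were grown in RPMI-1640; MCF-7, A549, HeLa and HT-29 in DMEM; all media had 10% FBS plus penicillin/streptomycin. Cells were seeded at 8 × 10³/well, held 18 h at 37 °C in 5% CO₂, then given fresh medium with test compound (DMSO stocks, ≤0.25% final) for 72 h. Viability was read by MTT. […] Mean ± SE, ≥3 experiments.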

[12] = tested on: cyclin B; assay: Western blot analysis in HeLa cells; format: cell-based, human; details: 48 h
Method in brief: as §1

[13] = tested on: LoVo^Doxo cells; details: IC50 LoVo^Doxo / IC50 LoVo; ref [8]; cited from earlier work
[14] = tested on: LoVo cells; details: read-out: IC50 (cell growth inhibition), ref [8]; cited from earlier work
[15] = tested on: A549-T12 cells; details: ref [8], cited from earlier work
[16] = tested on: A549 cells; details: read-out: IC50 (cell growth inhibition), cited from earlier work
[17] = tested on: HL-60 cells; details: read-out: IC50 (cell growth inhibition); HL-60, mean ± SE; ref [12]; cited from earlier work
[18] = tested on: Jurkat cells; details: read-out: IC50 (cell growth inhibition), mean ± SE, ref [12]; cited from earlier work
[19] = tested on: MCF-7 cells; details: read-out: IC50 (cell growth inhibition); MCF-7, mean ± SE; ref [12]; cited from earlier work
[20] = tested on: HT-29 cells; details: read-out: IC50 (cell growth inhibition); HT-29, mean ± SE; ref [12]; cited from earlier work
[21] = tested on: HeLa cells; details: read-out: IC50 (cell growth inhibition), mean ± SE, ref [12]; cited from earlier work
[22] = biological target: bovine brain tubulin (Bos taurus, UniProt P81947+Q6B856); assay: Inhibition of tubulin polymerization; format: biochemical; details: read-out: Tubulin assembly IC50; tubulin at 10 μM, 20 min incubation
Chain of bovine brain tubulin (Q6B856 whole entry): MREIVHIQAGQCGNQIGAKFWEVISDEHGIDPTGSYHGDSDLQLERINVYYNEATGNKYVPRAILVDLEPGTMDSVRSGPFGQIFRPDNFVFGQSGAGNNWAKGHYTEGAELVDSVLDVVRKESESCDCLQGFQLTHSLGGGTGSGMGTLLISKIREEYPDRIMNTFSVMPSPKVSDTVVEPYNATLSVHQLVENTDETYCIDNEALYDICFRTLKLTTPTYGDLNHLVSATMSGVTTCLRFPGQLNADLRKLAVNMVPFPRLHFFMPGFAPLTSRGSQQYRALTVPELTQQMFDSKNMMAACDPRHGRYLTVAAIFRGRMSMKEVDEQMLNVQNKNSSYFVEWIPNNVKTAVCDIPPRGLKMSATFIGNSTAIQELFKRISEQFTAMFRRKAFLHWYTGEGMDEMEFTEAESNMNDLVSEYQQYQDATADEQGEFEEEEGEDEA
Chain of bovine brain tubulin (P81947 whole entry): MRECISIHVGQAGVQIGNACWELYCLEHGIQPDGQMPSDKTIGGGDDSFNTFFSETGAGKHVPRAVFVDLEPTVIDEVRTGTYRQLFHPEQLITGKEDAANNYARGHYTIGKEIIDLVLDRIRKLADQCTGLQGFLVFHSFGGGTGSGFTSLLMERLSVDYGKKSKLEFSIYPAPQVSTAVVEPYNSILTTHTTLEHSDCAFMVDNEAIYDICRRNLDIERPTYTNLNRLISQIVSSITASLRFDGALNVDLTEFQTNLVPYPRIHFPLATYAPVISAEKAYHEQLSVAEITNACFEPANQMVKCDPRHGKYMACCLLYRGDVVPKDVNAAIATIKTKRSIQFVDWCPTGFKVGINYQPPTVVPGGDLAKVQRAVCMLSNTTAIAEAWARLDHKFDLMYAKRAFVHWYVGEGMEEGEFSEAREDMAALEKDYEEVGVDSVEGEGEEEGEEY

[23] = tested on: MCF-7 cells; assay: In vitro antiproliferative assay; format: cell-based, human; details: 3e vs 2e, 3b vs 2b
[24] = tested on: Jurkat cells; assay: In vitro antiproliferative assay; format: cell-based; details: Homo sapiens, 72 h, read-out: IC50 (cell growth inhibition)
Method in brief: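 Jurkat cells were grown in RPMI-1640 with 10% FBS, penicillin G (115 units/mL) and streptomycin (115 μg/mL). Cells were seeded at 8 × 10³ per well and held 18 h at 37 °C in 5% CO₂. Medium was then replaced with fresh medium containing the test compound (DMSO ≤0.25% final) at various concentrations for 72 h. Viability was read by MTT.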

[25] = tested on: Jurkat cells; assay: Flow cytometric analysis of cell cycle distribution; format: cell-based, human; details: 24 h
Method in brief: as §2

Row | Compound | IC50 [17] [nM] | IC50 [18] [nM] | IC50 [19] [nM] | IC50 [20] [nM] | IC50 ([16]; A549, mean ± SE, ref [12]) [nM] | IC50 [21] [nM] | IC50 [22] [nM] | other results
1 | CC[C@]1(O)C[C@@H]2CN(CCc3c([nH]c4ccccc34)[C@@](C(=O)OC)(c3cc4c(cc3OC)N(C)[C@H]3[C@@](O)(C(=O)OC)[C@H](OC(C)=O)[C@]5(CC)C=CCN6CC[C@]43[C@@H]65)C2)C1 [Vinblastine] | – | – | – | – | – | – | – | IC50 [1]: 0.8 ± 0.1 nM; IC50 [2]: 205 ± 46 nM
2 | CCOc1ccc(-c2sc(NC)nc2-c2cc(OC)c(OC)c(OC)c2)cc1 [3e, 5-(4-Ethoxyphenyl)-4-(3,4,5-trimethoxyphenyl)-N-methylthiazol-2-amine] | – | – | – | – | – | – | – | caspase-8 activation (appearance of cleavage product) [3]: clear caspase-8 and caspase-2 activation; effect on mitochondrial polarization and ROS production [4]: did not cause mitochondrial depolarization; also recorded: only slightly affected; caspase-3 activation [5]: clear activation of caspase-3; cleavage of caspase-3 substrate PARP [5]: cleavage of the caspase-3 substrate PARP; induction of apoptotic (annexin-V positive) cells [6]: Analogous behaviour but with a stronger effect; fold more potent than 2-amino counterpart [7]: 10 fold; caspase-2 activation (disappearance of uncleaved protein) [8]: clear caspase-8 and caspase-2 activation; caspase-9 activation [9]: did not induce activation of caspase-9; concentration at which G2/M accumulation was first observed [10]: 31 nM; IC50 [11]: 1.7 to 38 nM; cyclin B expression [12]: slight decrease
3 | COc1cccc2c1C(=O)c1c(O)c3c(c(O)c1C2=O)C[C@@](O)(C(=O)CO)C[C@@H]3O[C@H]1C[C@H](N)[C@H](O)[C@H](C)O1 [Doxorubicin] | – | – | – | – | – | – | – | Resistance ratio [13]: 109.6; IC50 [14]: 120 ± 30 nM
4 | CNc1nc(-c2cc(OC)c(OC)c(OC)c2)c(-c2ccc(OC)cc2)s1 [3d, 4-(3,4,5-Trimethoxyphenyl)-5-(4-methoxyphenyl)-N-methylthiazol-2-amine] | – | – | – | – | – | – | – | fold more potent than 2-amino counterpart [7]: 2 fold
5 | CC(=O)O[C@H]1C(=O)[C@@]2(C)[C@H]([C@H](OC(=O)c3ccccc3)[C@]3(O)C[C@H](OC(=O)[C@H](O)[C@@H](NC(=O)c4ccccc4)c4ccccc4)C(C)=C1C3(C)C)[C@]1(OC(C)=O)CO[C@@H]1C[C@@H]2O [Taxol] | – | – | – | – | – | – | – | Resistance ratio ([15]; IC50 A549-T12 / IC50 A549): 10.4; IC50 ([15]; read-out: IC50 (cell growth inhibition), A549-T12): 75.2 ± 12.5 nM; IC50 ([16]; A549, ref [8]): 7.2 ± 0.1 nM
6 | COc1cc(-c2nc(N)sc2-c2ccc(C(F)(F)F)cc2)cc(OC)c1OC [2c] | 5.1 ± 1.1 | 8.5 ± 1.2 | 0.4 ± 0.1 | 221 ± 50.2 | 357 ± 65 | 3.2 ± 0.4 | – | –
7 | COc1cc(-c2nc(N)sc2-c2ccc(C)cc2)cc(OC)c1OC [2b] | 3.9 ± 1.1 | 3.9 ± 0.6 | 280 ± 69.8 | 12.4 ± 5.1 | 42.8 ± 5.7 | 0.73 ± 0.2 | 440 ± 10 | –
8 | CNc1nc(-c2cc(OC)c(OC)c(OC)c2)c(-c2ccc(C)cc2)s1 [3b, 4-(3,4,5-Trimethoxyphenyl)-N-methyl-5-p-tolylthiazol-2-amine] | – | – | – | – | – | – | – | fold more potent than 2-amino counterpart [23]: ~28 fold
9 | COc1cc(-c2nc(N)sc2-c2ccc3ccccc3c2)cc(OC)c1OC [2a] | 2.7 ± 0.3 | 3.3 ± 0.9 | 51.2 ± 9.2 | 23.9 ± 3.9 | 3.8 ± 0.6 | 1.6 ± 0.6 | 740 ± 10 | –
10 | COc1ccc(/C=C\c2cc(OC)c(OC)c(OC)c2)cc1O [CA-4, Combretastatin A-4] | – | – | – | – | – | – | – | IC50 [24]: 5 ± 0.6 nM
11 | COc1cc(-c2nc(C)sc2-c2ccc3ccccc3c2)cc(OC)c1OC [3k, 4-(3,4,5-Trimethoxyphenyl)-2-methyl-5-(naphthalen-2-yl)thiazole] | – | – | – | – | – | – | – | caspase-8 activation (appearance of cleavage product) [3]: clear caspase-8 and caspase-2 activation; effect on mitochondrial polarization and ROS production [4]: only slightly affected; caspase-3 activation [5]: clear activation of caspase-3; cleavage of caspase-3 substrate PARP [5]: cleavage of the caspase-3 substrate PARP; induction of apoptotic (annexin-V positive) cells [6]: significant induction of apoptotic cells; caspase-2 activation (disappearance of uncleaved protein) [8]: clear caspase-8 and caspase-2 activation; caspase-9 activation [9]: did not induce activation of caspase-9; concentration at which G2/M accumulation was first observed [10]: 125 nM; concentration at which G2/M accumulation was first observed [25]: 125 nM
12 | COc1ccc(-c2sc(N)nc2-c2cc(OC)c(OC)c(OC)c2)cc1 [2d] | 3.2 ± 1.2 | 2.1 ± 0.4 | 60.9 ± 8.4 | 11.7 ± 3.9 | 20.2 ± 1.7 | 2.3 ± 0.2 | 1100 ± 70 | –
13 | CCOc1ccc(-c2sc(N)nc2-c2cc(OC)c(OC)c(OC)c2)cc1 [2e] | 0.9 ± 0.3 | 0.14 ± 0.05 | 44 ± 6.3 | 38.2 ± 11.4 | 0.09 ± 0.01 | 0.03 ± 0.005 | 610 ± 50 | –
